Screens as filed in PubChem.
ATG4B inh: ATG4B protease inhibitors, primary screen, biochemical, fluorescence, uHTS. Cysteine protease ATG4B (Homo sapiens), Q9Y4P1. ATG4B cleavage of LC3-PLA2, NBD-HPC fluorescence, 1 h. inhibition, % at 8.33 µM. actives 0.51% (n = 340,000). AID 504462, 2011; in the data active = inhibition above about 40%
HKDC1 inhibitor: HKDC1 hexokinase inhibitors, primary screen, biochemical, fluorescence, uHTS. Q2TB90. recombinant HKDC1, G6PDH/diaphorase resazurin coupled fluorescence. AID 493160, 2011. actives 0.16% (n = 340,000). inhibition, % at 20 µM;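 active = inhibition above about 35% when tested at 20 µM, limit read from the data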;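 also: plate controls were DMSO wells with enzyme for no effect and DMSO wells lacking enzyme for full effect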
Target sequence (Q2TB90 whole entry, looked up): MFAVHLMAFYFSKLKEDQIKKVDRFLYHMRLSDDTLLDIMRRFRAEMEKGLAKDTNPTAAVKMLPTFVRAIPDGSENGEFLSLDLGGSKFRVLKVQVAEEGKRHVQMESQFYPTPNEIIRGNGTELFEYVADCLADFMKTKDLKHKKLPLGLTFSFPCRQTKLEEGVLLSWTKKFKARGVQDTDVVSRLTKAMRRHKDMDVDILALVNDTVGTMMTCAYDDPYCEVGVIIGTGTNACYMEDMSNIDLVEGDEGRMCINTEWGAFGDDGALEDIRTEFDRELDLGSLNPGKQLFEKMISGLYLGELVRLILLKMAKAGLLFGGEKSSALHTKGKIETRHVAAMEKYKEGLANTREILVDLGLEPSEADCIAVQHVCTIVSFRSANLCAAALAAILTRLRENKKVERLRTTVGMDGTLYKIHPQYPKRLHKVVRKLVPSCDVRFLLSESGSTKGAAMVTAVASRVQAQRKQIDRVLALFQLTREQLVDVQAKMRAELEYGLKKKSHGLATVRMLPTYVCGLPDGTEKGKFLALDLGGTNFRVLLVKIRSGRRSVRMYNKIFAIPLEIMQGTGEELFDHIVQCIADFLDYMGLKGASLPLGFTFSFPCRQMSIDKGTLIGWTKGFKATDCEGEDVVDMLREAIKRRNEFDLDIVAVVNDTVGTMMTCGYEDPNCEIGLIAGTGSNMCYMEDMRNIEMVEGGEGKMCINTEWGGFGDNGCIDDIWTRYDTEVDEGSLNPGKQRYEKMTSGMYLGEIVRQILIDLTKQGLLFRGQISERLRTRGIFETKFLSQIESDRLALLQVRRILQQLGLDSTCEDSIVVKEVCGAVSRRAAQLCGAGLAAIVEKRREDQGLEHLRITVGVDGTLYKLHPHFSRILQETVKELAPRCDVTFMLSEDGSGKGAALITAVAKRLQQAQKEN
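System: Recombinant HKDC1 hexokinase | Amount: HKDC1 at 5 µg/mL | Reagent: Glucose with 1 mM ATP | Doses: Single 20 µM dose | Incubation: Reaction time 90 min, room temperature, protected from light | Signal: Coupled resazurin fluorescence, excitation 525 nm, emission 613 nm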
Bfl-1 A1 inh: caspase 3/7 activation in MEF A1-2A-BIM cells, primary screen, A1 inhibitor project, cell-based, luminescence, HTS | actives 0.066% (n = 330,000) | caspase activation, % (test concentration not listed) | Caspase-Glo 3/7 luminescence, 3 h; percent of clofoctol response, vehicle zero;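 active = over half of replicate activation scores above 10%, or exactly half above 10 with the replicate mean above 10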
AI-2 QS modul: Vibrio harveyi AI-2 quorum sensing modulators, primary screen, JMH597 strain, luminescence/OD600 ratio. Vibrio harveyi JMH597 AI-2 luminescence/OD600 ratio, 9 h; stronger effect = lower value; strain lacks LuxN and CqsS sensors; 0 = neutral-control median. activity change, % at 7.5 µM. actives 0.4% (n = 300,000); in the data active = activity change below about -75%, passing the limit was not always enough;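 also: luminescence divided by OD600 gain over 9 h not by final OD600 alone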
LANA-H2A inh: blockers of LANA interaction with H2A/H2B – biochemical, FP readout, HTS, primary screen; Protein LANA1 (Human herpesvirus 8 type P (isolate GK18)), Q9QR71; cell-free LANA-H2A/H2B peptide, fluorescence polarization; inhibition, % (concentration not given with the values); actives 0.6% (n = 320,000); in the data active = inhibition mostly above about 10%, no sharp cut-off; inactive = mostly below about 6.7%
HDAC3 inhib: HDAC3 deacetylase inhibitors, primary screen, biochemical, fluorescence, cell-free homogeneous; Histone deacetylase 3 (Homo sapiens), O15379; AID 2718, 2010; recombinant HDAC3, fluorogenic peptide/trypsin coupled; inhibition, % at 8.3 µM; actives 0.15% (n = 320,000); in the data active = inhibition above about 26%, passing the limit was not always enough
* marks the source's active call; other numbers are inactive results; ? = inconclusive; / = not tested or not shown; + = active, no number; ! = not active in a repeat. Hits are enriched below; roughly 1.8% of the tested compounds scored in any of these assays.

SMILES	ATG4B inh	HKDC1 inhibitor	Bfl-1 A1 inh	AI-2 QS modul	LANA-H2A inh	HDAC3 inhib
O=C(CSc1nccc(=O)[nH]1)NC1CCCCCC1	-3	-4	0	/	-5	1
COc1ccc(-c2nc(SCC(=O)NC3CCCCC3)n[nH]2)cc1	-6	-4	1	207	76*	-3
Cc1ccc(C(=O)NNC(=S)NC(=O)c2ccccc2)cc1	-2	-5	1	-84*	-1	5
CCOc1ccccc1NC(=O)Cn1c(=O)n(CCC(=O)NC2CCCC2)c(=O)c2ccccc21	/	/	0	5	31*	3
COc1ccc(/C=C/C(=O)O/N=C(\N)c2ccccn2)cc1OC	1	2	-2	/	21*	6
Cc1ccc(C(=O)Oc2ccc(-c3nnco3)cc2)o1	4	2	0	/	1	100*
COc1cc(/C=N/O)c(Br)cc1OCC(=O)Nc1ccccc1C	-5	-4	0	19	17*	-7
COc1ccc(CN2CNc3nc4ccccc4n3C2)cc1	-9	-4	/	6	22*	0
Cc1ccc(C(=O)c2nc(C(=O)NCCO)nc3ccccc23)cc1	4	-2	0	/	2	0
CCc1cccc(NC(=O)[C@@H]2CCCN2C2=NS(=O)(=O)c3ccccc32)c1	-6	-2	1	/	-4	2
Cc1ccc(NC(=O)C(C)OC(=O)CCNS(=O)(=O)c2ccc(C)cc2)cc1 (stereo not given)	-1	-10	0	30	7	0
COc1ccc(C2c3c(n[nH]c3C)CC(C)(O)C2C(C)=O)cc1OC (stereo not given)	-10	8	0	7	10*	-11
C/C(CCc1ccc2c(c1)OCO2)=N\NC(=O)c1ccccc1	-7	-5	-1	11	7	-5
CC(C)(C)C1=CC=C(C(C)(C)C)C(=O)C1=O	/	/	6.4*	9	-4	/
O=C(O)C(Cc1ccccc1)N1C(=O)/C(=C/c2ccccc2)SC1=S (stereo not given)	18	7	1	125	-4	-1
CSC(=S)NN=C(C)c1cccc(C)n1	-2	-37	/	/	/	/
CN(C)S(=O)(=O)c1ccc(C(=O)OC2CCOC2=O)cc1 (stereo not given)	5	-3	0	3	1	3
COc1ccccc1NS(=O)(=O)c1ccc2oc(SCC(C)=O)nc2c1	-7	2	1	16	1	42*
O=C1C=CC(=O)N1c1cccc2cccnc12	0	10	/	/	/	/
O=C(Oc1ccc(-c2nnco2)cc1)N1CCOCC1	0	-5	-1	4	-1	-1
COc1ccc2c(c1OC)C(=O)N(c1ccc(C)cc1)C2=O	6	-1	0	15	16*	0
Cn1c(N)c(C(=O)COC(=O)COc2cc(Cl)c(Cl)cc2Cl)c(=O)n(C)c1=O	-2	-8	1	/	0	-3
CCCCNC(=O)c1cn(CC)c2ccc(S(=O)(=O)N3CCCC3)cc2c1=O	0	4	0	23	1	1
COc1ccc(-c2nn(-c3ccccc3)cc2/C=C/C(=O)OCC(=O)Nc2ccccc2C#N)cc1	5	-3	24*	18	-7	-8
C[C@@H](C(=O)Nc1nc2ccccc2s1)N1C(=O)C2CC=CCC2C1=O (stereo not given in full)	-8	-2	0	11	-5	4
SMILES	ATG4B inh	HKDC1 inhibitor	Bfl-1 A1 inh	AI-2 QS modul	LANA-H2A inh	HDAC3 inhib
CCCCN(C(=O)c1ccc(N2C(=O)c3ccccc3C2=O)cc1)c1c(N)n(CC(C)C)c(=O)[nH]c1=O	-3	-2	/	/	/	/
Cc1cccc(-c2ccc3c(c2)C2CC3CCN2Cc2ccc3c(c2)OCO3)c1 (stereo not given)	-12	3	/	/	/	/
NC(=O)NC(CC(=O)NCCc1ccccn1)c1ccccc1Cl (stereo not given)	0	2	0	19	15*	1
COc1ccc(Cl)cc1C(Nc1cccnc1)c1ccc2cccnc2c1O (stereo not given)	5	-24	1	-82*	-7	4
CC1=Nc2cc(C(=O)O)ccc2Sc2ccc(C)cc21	7	5	1	-90*	6	7
CC(C)N(C(=O)COC(=O)c1cncc(Br)c1)C(C)C	2	-17	0	21	-1	-3
O=C(Cc1cccs1)Nc1cccc(C(=O)Nc2ccc(C(=O)O)cc2)c1	-4	-8	0	8	51*	-9
COc1ccc2[nH]c3c(c2c1)CCNC3c1ccc([N+](=O)[O-])o1 (stereo not given)	-6	2	0	36	21*	15
CCN1CCN(C(CNS(=O)(=O)c2ccc(OC)cc2)c2cccnc2)CC1 (stereo not given)	2	1	0	24	14*	/
Cc1cccc([N+](=O)[O-])c1C(=O)O	-3	-3	0	/	19*	1
CCn1c2ccccc2c2cc(NC(=O)c3coc(=O)c(Br)c3)ccc21	/	/	0	16	20*	-5
CCN(CC)S(=O)(=O)c1ccc(N2CCOCC2)c(NC(=O)c2cc3ccccc3oc2=O)c1	29	1	0	28	2	-3
Cc1ccc(SCc2nc(N)nc(Nc3ccccc3C)n2)c(C)c1	-11	-6	-2	9	64*	?
COc1ccccc1N1CCN(C(=O)NCc2cccc(C(F)(F)F)c2)CC1	44*	-1	1	33	1	2
CC(C)CNC(=O)c1cccc(NC(=O)c2ccc(Cl)c([N+](=O)[O-])c2)c1	-7	4	0	12	-2	2
Cc1cccc(C)c1OCc1cc(C(=O)N(C)Cc2cc(C3CC3)n[nH]2)no1	38	-3	1	34	-8	-4
Cc1ccc(-c2nc3c(c(=O)c4ccccc4n3C)c(=O)n2-c2ccc(F)cc2)cc1	3	4	0	22	-7	-5
